Results: ChEMBL document CHEMBL1137218, “Long hydrocarbon chain ether diols and ether diacids that favorably alter lipid disorders in vivo” (J Med Chem, 2004)

Assays:
Assay type in all cases: functional
Rattus norvegicus [1] = assay: Percent change from pre-treatment HDL-Cholesterol level at 100 mg/Kg after 1 week
In short: (§1)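 Female obese Zucker fatty rats Crl:(Zuc)-faBR, 10–12 weeks old (400–500 g), n=3–4, fed chow. Dosed by oral gavage once daily in 20% EtOH/80% PEG-200 for up to 14 days. Serum taken after a 6 h fast before dosing, at day 7 (orbital plexus) and at day 14 (cardiac puncture). TG by enzymatic kit on analyzer. HDL-C and non-HDL-C from Superose 6 gel-filtration profile area × total cholesterol. Results given as % change from pretreatment.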

Rattus norvegicus [2] = assay: Serum HDL cholesterol levels in female obese rats one week post treatment at 100 mg/kg oral dose; pretreatment value = 58 mg/dL
Rattus norvegicus [3] = organism: Rattus norvegicus; assay: In vitro inhibitory concentration against lipid synthesis in primary rat hepatocyte culture
In short: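 Primary hepatocytes isolated from male Sprague-Dawley rats (Seglen method) and plated on collagen in DMEM with 20% FBS, 100 nM insulin, 25 mM glucose. Medium made serum-free after 4 h, cultured overnight to monolayers. Then 4 h incubation with 0.25 μCi [14C]-acetate/well (1 Ci/mol) and 0–300 μM compound. Lipids extracted into scintillant and counted. IC50 derived from lipid synthesis rates by nonlinear sigmoidal fit.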

Rattus norvegicus [4] = assay: Insulin levels in female obese rats two weeks post treatment at 10 mg/kg oral dose; pretreatment value = 8.8 ng/mL
Rattus norvegicus [5] = assay: Serum Non-HDL cholesterol levels in female obese rats one week post treatment at 100 mg/kg oral dose; pretreatment value = 23 mg/dL
In short: (§2)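 Female obese Zucker fatty rats (10–12 weeks, 400–500 g), once-daily oral gavage in 20% EtOH/80% PEG-200 (v/v) for up to 14 days. Serum drawn after a 6 h fast, pre-dose and at days 7 and 14. Non-HDL cholesterol is serum total cholesterol times the percent area of the non-HDL peaks in a Superose 6HR gel-filtration profile with on-line cholesterol detection. n = 4 per dose.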

Rattus norvegicus [6] = assay: Serum Non-HDL cholesterol levels in female obese rats two weeks post treatment at 30 mg/kg oral dose; pretreatment value = 31 mg/dL; in short: as §2
Rattus norvegicus [7] = assay: Insulin levels in female obese rats one week post treatment at 100 mg/kg oral dose; pretreatment value = 8.6 ng/mL
Rattus norvegicus [8] = assay: Serum HDL cholesterol levels in female obese rats two weeks post treatment at 10 mg/kg oral dose; pretreatment value = 61 mg/dL
Rattus norvegicus [9] = assay: Serum Non-HDL cholesterol levels in female obese rats two weeks post treatment at 100 mg/kg oral dose; pretreatment value = 23 mg/dL; in short: as §2
Rattus norvegicus [10] = assay: Serum HDL cholesterol levels in female obese rats two weeks post treatment at 100 mg/kg oral dose; pretreatment value = 58 mg/dL
Rattus norvegicus [11] = assay: Serum Triglyceride levels in female obese rats two weeks post treatment at 10 mg/kg oral dose; pretreatment value = 1185 mg/dL
Rattus norvegicus [12] = assay: Serum NEFA levels in female obese rats two weeks post treatment at 10 mg/kg oral dose; pretreatment value = 1.4 mg/dL
Rattus norvegicus [13] = assay: Serum Triglyceride levels in female obese rats one week post treatment at 3 mg/kg oral dose; pretreatment value = 1111 mg/dL
Rattus norvegicus [14] = assay: Percent change from pre-treatment Non HDL-Cholesterol level at 100 mg/Kg after 1 week; in short: as §1
Rattus norvegicus [15] = assay: Percent change from pre-treatment HDL-Cholesterol level at 100 mg/Kg after 2 weeks; in short: as §1
Rattus norvegicus [16] = assay: Percent change from pre-treatment triglycerides level at 100 mg/Kg after 1 week; in short: as §1
Rattus norvegicus [17] = assay: Percent change from pre-treatment triglycerides level at 100 mg/Kg after 2 weeks; in short: as §1
Rattus norvegicus [18] = assay: Percent change from pre-treatment Non HDL-Cholesterol level at 100 mg/Kg after 2 weeks; in short: as §1
Rattus norvegicus [19] = assay: Insulin levels in female obese rats one week post treatment at 10 mg/kg oral dose; pretreatment value = 8.8 […]
Rattus norvegicus [20] = assay: Serum NEFA levels in female obese rats one week post treatment at 3 mg/kg oral dose; pretreatment value = 1.1 mg/dL
Rattus norvegicus [21] = assay: Serum HDL cholesterol levels in female obese rats two weeks post treatment at 3 mg/kg oral dose; pretreatment value = 57 mg/dL
Rattus norvegicus [22] = assay: Serum HDL cholesterol levels in female obese rats one week post treatment at 3 mg/kg oral dose; pretreatment value = 57 mg/dL
Rattus norvegicus [23] = assay: Blood glucose levels in female obese rats two weeks post treatment at 100 mg/kg oral dose; pretreatment value = 105 mg/dL
Rattus norvegicus [24] = assay: Blood glucose levels in female obese rats one week post treatment at 100 mg/kg oral dose; pretreatment value = 105 mg/dL
Rattus norvegicus [25] = assay: Serum NEFA levels in female obese rats two weeks post treatment at 30 mg/kg oral dose; pretreatment value = 1.2 mg/dL
Rattus norvegicus [26] = assay: Insulin levels in female obese rats two weeks post treatment at 100 mg/kg oral dose; pretreatment value = 8.6 ng/mL
Rattus norvegicus [27] = assay: Serum Non-HDL cholesterol levels in female obese rats one week post treatment at 30 mg/kg oral dose; pretreatment value = 31 mg/dL; in short: as §2
Rattus norvegicus [28] = assay: Serum HDL cholesterol levels in female obese rats one week post treatment at 10 mg/kg oral dose; pretreatment value = 56 mg/dL
Rattus norvegicus [29] = assay: Serum Triglyceride levels in female obese rats one week post treatment at 3 mg/kg oral dose; pretreatment value = 769 mg/dL
Rattus norvegicus [30] = assay: Blood glucose levels in female obese rats one week post treatment at 10 mg/kg oral dose; pretreatment value = 112 mg/dL
Rattus norvegicus [31] = assay: Serum Triglyceride levels in female obese rats one week post treatment at 30 mg/kg oral dose; pretreatment value = 1240 mg/dL
Rattus norvegicus [32] = assay: Blood glucose levels in female obese rats one week post treatment at 3 mg/kg oral dose; pretreatment value = 117 mg/dL
Rattus norvegicus [33] = assay: Serum HDL cholesterol levels in female obese rats two weeks post treatment at 3 mg/kg oral dose; pretreatment value = 59 mg/dL
Rattus norvegicus [34] = assay: Blood glucose levels in female obese rats one week post treatment at 30 mg/kg oral dose; pretreatment value = 109 mg/dL
Rattus norvegicus [35] = assay: Serum NEFA levels in female obese rats two weeks post treatment at 3 mg/kg oral dose; pretreatment value = 1.2 mg/dL
Rattus norvegicus [36] = assay: Serum Triglyceride levels in female obese rats two weeks post treatment at 100 mg/kg oral dose; pretreatment value = 746 mg/dL
Rattus norvegicus [37] = assay: Serum HDL cholesterol levels in female obese rats one week post treatment at 100 mg/kg oral dose; pretreatment value = 59 mg/dL
Rattus norvegicus [38] = assay: Serum Triglyceride levels in female obese rats two weeks post treatment at 10 mg/kg oral dose; pretreatment value = 943 mg/dL
Rattus norvegicus [39] = assay: Serum Triglyceride levels in female obese rats two weeks post treatment at 30 mg/kg oral dose; pretreatment value = 1240 mg/dL
Rattus norvegicus [40] = assay: Insulin levels in female obese rats two weeks post treatment at 10 mg/kg oral dose; pretreatment value = 8.2 ng/mL
Rattus norvegicus [41] = assay: Blood glucose levels in female obese rats two weeks post treatment at 3 mg/kg oral dose; pretreatment value = 117 mg/dL

Structure (SMILES): CC(C)(CO)CCCCCOCCCCCC(C)(C)CO
- Change (Rattus norvegicus [1]): 99%
- Activity (Rattus norvegicus [2]): 115 mg/dL
- IC50 (Rattus norvegicus [3]): 4 µM
- Activity (Rattus norvegicus [4]): 8.7 ng/mL
- Activity (Rattus norvegicus [5]): 5 mg/dL
- Activity (Rattus norvegicus [6]): 32 mg/dL
- Activity (Rattus norvegicus [7]): 3.5 ng/mL
- Activity (Rattus norvegicus [8]): 110 mg/dL
- Activity (Rattus norvegicus [9]): 10 mg/dL
- Activity (Rattus norvegicus [10]): 134 mg/dL
- Activity (Rattus norvegicus [11]): 1420 mg/dL
- Activity (Rattus norvegicus [12]): 1.5 mg/dL
- Activity (Rattus norvegicus [13]): 1031 mg/dL
- Change (Rattus norvegicus [14]): -82%
- Change (Rattus norvegicus [15]): 133%
- Change (Rattus norvegicus [16]): -91%
- Change (Rattus norvegicus [17]): -82%
- Change (Rattus norvegicus [18]): -68%
- Activity (Rattus norvegicus [19]): 14.8 ng/mL
- Activity (Rattus norvegicus [20]): 1.3 mg/dL
- Activity (Rattus norvegicus [21]): 56 mg/dL
- Activity (Rattus norvegicus [22]): 55 mg/dL
- Activity (Rattus norvegicus [23]): 104 mg/dL
- Activity (Rattus norvegicus [24]): 72 mg/dL
- Activity (Rattus norvegicus [25]): 0.82 mg/dL
- Activity (Rattus norvegicus [26]): 4.4 ng/mL
- Activity (Rattus norvegicus [27]): 15 mg/dL

Structure (SMILES): CC(C)(CO)CCCCOCCCCC(C)(C)CO
- Change (Rattus norvegicus [1]): 234%
- IC50 (Rattus norvegicus [3]): 11 µM
- Activity (Rattus norvegicus [28]): 100 mg/dL
- Activity (Rattus norvegicus [29]): 770 mg/dL
- Activity (Rattus norvegicus [30]): 110 mg/dL
- Activity (Rattus norvegicus [31]): 271 mg/dL
- Activity (Rattus norvegicus [5]): 14 mg/dL
- Activity (Rattus norvegicus [6]): 33 mg/dL
- Activity (Rattus norvegicus [32]): 114 mg/dL
- Activity (Rattus norvegicus [33]): 79 mg/dL
- Activity (Rattus norvegicus [9]): 26 mg/dL
- Activity (Rattus norvegicus [34]): 140 mg/dL
- Activity (Rattus norvegicus [35]): 1.5 mg/dL
- Activity (Rattus norvegicus [36]): 219 mg/dL
- Change (Rattus norvegicus [14]): -38%
- Change (Rattus norvegicus [15]): 366%
- Activity (Rattus norvegicus [37]): 192 mg/dL
- Change (Rattus norvegicus [16]): -77%
- Change (Rattus norvegicus [17]): -71%
- Activity (Rattus norvegicus [38]): 706 mg/dL
- Change (Rattus norvegicus [18]): 11%
- Activity (Rattus norvegicus [39]): 324 mg/dL
- Activity (Rattus norvegicus [40]): 9 ng/mL
- Activity (Rattus norvegicus [41]): 119 mg/dL
- Activity (Rattus norvegicus [23]): 101 mg/dL
- Activity (Rattus norvegicus [24]): 107 mg/dL
- Activity (Rattus norvegicus [27]): 20 mg/dL
